Test results reported in ChEMBL document CHEMBL1255500, “Safety and pharmacokinetics of the antiorthopoxvirus compound ST-246 following repeat oral dosing in healthy adult subjects” (Antimicrob Agents Chemother, 2010).

Assays:
[1] = AUC in healthy human at 800 mg/day, po administered for 21 days measured at day 1; type: ADME, organism-based; conditions: plasma
Summary of the method: (§1)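 Healthy adult volunteers, 8 per dose group, in the nonfasted state. Each took one oral dose daily for 21 days, within 30 min after a standard light meal (400 to 450 cal, ~25% fat). Venous blood was drawn predose and postdose on days 1, 6 and 21. Plasma was stored at −70°C and assayed by validated LC-MS/MS with an analog internal standard (range 50 to 4,000 ng/ml). AUCtau and Cmax were obtained by noncompartmental analysis.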

[2] = system: Homo sapiens; assay: Toxicity in healthy human assessed as incidence of urticaria at 400 mg/day, po administered for 21 days; type: organism-based; conditions: in vivo, 504 h
Summary of the method: (§2)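 Randomized, double-blind, placebo-controlled escalating study; 8 active and 2 placebo subjects per dose group, oral daily dosing after a standard light meal for 21 days. Safety was followed through adverse event reporting, vital signs, physical exam, hematology, blood chemistry, urinalysis and ECGs, with clinic visits at weeks 1 to 3. Laboratory AEs were graded by DAIDS criteria. Results are the number and percentage of subjects reporting each treatment-emergent AE.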

[3] = system: Homo sapiens; assay: Toxicity in healthy human assessed as incidence of dry mouth at 800 mg/day, po administered for 21 days; type: organism-based; conditions: in vivo, 504 h; summary of the method: as §2
[4] = system: Homo sapiens; assay: Toxicity in healthy human assessed as incidence of dry mouth at 250 mg/day, po administered for 21 days; type: organism-based; conditions: in vivo, 504 h; summary of the method: as §2
[5] = AUC in healthy human at 800 mg/day, po administered for 21 days measured at day 6; type: ADME, organism-based; conditions: plasma; summary of the method: as §1
[6] = AUC in healthy human at 800 mg/day, po administered for 21 days measured at day 21; type: ADME, organism-based; conditions: plasma; summary of the method: as §1
[7] = system: Homo sapiens; assay: Toxicity in healthy human assessed as incidence of urticaria at 800 mg/day, po administered for 21 days; type: organism-based; conditions: in vivo, 504 h; summary of the method: as §2
[8] = system: Homo sapiens; assay: Toxicity in healthy human assessed as incidence of somnolence at 400 mg/day, po administered for 21 days; type: organism-based; conditions: in vivo, 504 h; summary of the method: as §2
[9] = system: Homo sapiens; assay: Toxicity in healthy human assessed as incidence of abnormal eye sensation at 250 mg/day, po administered for 21 days; type: organism-based; conditions: in vivo, 504 h; summary of the method: as §2
[10] = system: Homo sapiens; assay: Toxicity in healthy human assessed as incidence of headache at 250 mg/day, po administered for 21 days; type: organism-based; conditions: in vivo, 504 h; summary of the method: as §2
[11] = system: Homo sapiens; assay: Toxicity in healthy human assessed as incidence of nausea at 800 mg/day, po administered for 21 days; type: organism-based; conditions: in vivo, 504 h; summary of the method: as §2
[12] = system: Homo sapiens; assay: Toxicity in healthy human assessed as incidence of fatigue at 800 mg/day, po administered for 21 days; type: organism-based; conditions: in vivo, 504 h; summary of the method: as §2
[13] = system: Homo sapiens; assay: Toxicity in healthy human assessed as incidence of somnolence at 250 mg/day, po administered for 21 days; type: organism-based; conditions: in vivo, 504 h; summary of the method: as §2
[14] = Tmax in healthy human at 250 to 800 mg/day, po administered for 21 days measured at day 1; type: ADME, organism-based; conditions: in vivo
Summary of the method: (§3)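 Phase I randomized, double-blind, placebo-controlled escalating multiple-dose study; 8 nonfasting healthy adults per dose group, one oral dose daily within 30 min after a standard light meal (400 to 450 cal, ~25% fat) for 21 days. Plasma was sampled serially on days 1, 6 and 21 (72 h after the last dose) and stored at −70°C. ST-246 was measured by validated LC-MS/MS with an analog internal standard (plasma range 50 to 4,000 ng/ml). Parameters (AUCtau, Cmax, Tmax, t1/2) came from noncompartmental analysis.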

[15] = system: Homo sapiens; assay: Toxicity in healthy human assessed as incidence of abnormal eye sensation at 800 mg/day, po administered for 21 days; type: organism-based; conditions: in vivo, 504 h; summary of the method: as §2
[16] = Half life in healthy human at 400 mg/day, po administered for 21 days measured at day 21; type: ADME, organism-based; conditions: in vivo; summary of the method: as §3
[17] = system: Homo sapiens; assay: Toxicity in healthy human assessed as incidence of urticaria at 250 mg/day, po administered for 21 days; type: organism-based; conditions: in vivo, 504 h; summary of the method: as §2
[18] = Cmax in healthy human at 400 mg/day, po administered for 21 days measured at day 1; type: ADME, organism-based; design: dose 400 mg/day, route oral; conditions: in vivo; summary of the method: as §1
[19] = system: Homo sapiens; assay: Toxicity in healthy human assessed as incidence of dry mouth at 400 mg/day, po administered for 21 days; type: organism-based; conditions: in vivo, 504 h; summary of the method: as §2
[20] = system: Homo sapiens; assay: Toxicity in healthy human assessed as incidence of fatigue at 250 mg/day, po administered for 21 days; type: organism-based; conditions: in vivo, 504 h; summary of the method: as §2
[21] = system: Homo sapiens; assay: Toxicity in healthy human assessed as incidence of headache at 800 mg/day, po administered for 21 days; type: organism-based; conditions: in vivo, 504 h; summary of the method: as §2
[22] = AUC in healthy human at 400 mg/day, po administered for 21 days measured at day 1; type: ADME, organism-based; conditions: plasma; summary of the method: as §3
[23] = Cmax in healthy human at 400 mg/day, po administered for 21 days measured at day 6; type: ADME, organism-based; design: dose 400 mg/day, route oral; conditions: in vivo; summary of the method: as §1
[24] = system: Homo sapiens; assay: Toxicity in healthy human assessed as incidence of flatulence at 800 mg/day, po administered for 21 days; type: organism-based; conditions: in vivo, 504 h; summary of the method: as §2
[25] = Cmax in healthy human at 250 mg/day, po administered for 21 days measured at day 6; type: ADME, organism-based; design: dose 250 mg/day, route oral; conditions: in vivo; summary of the method: as §1
[26] = system: Homo sapiens; assay: Toxicity in healthy human assessed as incidence of somnolence at 800 mg/day, po administered for 21 days; type: organism-based; conditions: in vivo, 504 h; summary of the method: as §2
[27] = system: Homo sapiens; assay: Toxicity in healthy human assessed as incidence of treatment-emergent adverse events at 800 mg/day, po administered for 21 days; type: organism-based; conditions: in vivo, 504 h; summary of the method: as §2
[28] = system: Homo sapiens; assay: Toxicity in healthy human assessed as incidence of flatulence at 400 mg/day, po administered for 21 days; type: organism-based; conditions: in vivo, 504 h; summary of the method: as §2
[29] = Tmax in healthy human at 250 to 800 mg/day, po administered for 21 days measured at day 21; type: ADME, organism-based; conditions: in vivo; summary of the method: as §3
[30] = AUC in healthy human at 250 mg/day, po administered for 21 days measured at day 21; type: ADME, organism-based; conditions: plasma; summary of the method: as §1
[31] = Cmax in healthy human at 400 mg/day, po administered for 21 days measured at day 21; type: ADME, organism-based; conditions: in vivo; summary of the method: as §3
[32] = system: Homo sapiens; assay: Toxicity in healthy human assessed as incidence of nausea at 250 mg/day, po administered for 21 days; type: organism-based; conditions: in vivo, 504 h; summary of the method: as §2
[33] = system: Homo sapiens; assay: Toxicity in healthy human assessed as incidence of headache at 400 mg/day, po administered for 21 days; type: organism-based; conditions: in vivo, 504 h; summary of the method: as §2
[34] = system: Homo sapiens; assay: Toxicity in healthy human assessed as incidence of treatment-emergent adverse events at 250 mg/day, po administered for 21 days; type: organism-based; conditions: in vivo, 504 h; summary of the method: as §2
[35] = system: Homo sapiens; assay: Toxicity in healthy human assessed as incidence of fatigue at 400 mg/day, po administered for 21 days; type: organism-based; conditions: in vivo, 504 h; summary of the method: as §2
[36] = Cmax in healthy human at 250 mg/day, po administered for 21 days measured at day 1; type: ADME, organism-based; design: dose 250 mg/day, route oral; conditions: in vivo; summary of the method: as §1
[37] = AUC in healthy human at 400 mg/day, po administered for 21 days measured at day 6; type: ADME, organism-based; conditions: plasma; summary of the method: as §1
[38] = Half life in healthy human at 250 mg/day, po administered for 21 days measured at day 21; type: ADME, organism-based; conditions: in vivo
Summary of the method: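 Healthy nonfasted volunteers took one oral dose daily for 21 days after a standard light meal. Plasma was sampled for 72 h after the last dose on day 21 (days 21 to 24) and quantified by validated LC-MS/MS. Terminal t1/2 was derived noncompartmentally from the observed elimination rate constant (λz), and mean and median were given.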

[39] = system: Homo sapiens; assay: Toxicity in healthy human assessed as incidence of nausea at 400 mg/day, po administered for 21 days; type: organism-based; conditions: in vivo, 504 h; summary of the method: as §2
[40] = Cmax in healthy human at 800 mg/day, po administered for 21 days measured at day 6; type: ADME, organism-based; design: dose 800 mg/day, route oral; conditions: in vivo; summary of the method: as §1
[41] = AUC in healthy human at 250 mg/day, po administered for 21 days measured at day 6; type: ADME, organism-based; conditions: plasma; summary of the method: as §1
[42] = AUC in healthy human at 400 mg/day, po administered for 21 days measured at day 21; type: ADME, organism-based; design: dose 400 mg/day, route oral; conditions: plasma; summary of the method: as §3
[43] = Cmax in healthy human at 800 mg/day, po administered for 21 days measured at day 1; type: ADME, organism-based; design: dose 800 mg/day, route oral; conditions: in vivo; summary of the method: as §1
[44] = AUC in healthy human at 250 mg/day, po administered for 21 days measured at day 1; type: ADME, organism-based; conditions: plasma; summary of the method: as §3
[45] = Tmax in healthy human at 250 to 800 mg/day, po administered for 21 days measured at day 6; type: ADME, organism-based; conditions: in vivo; summary of the method: as §3
[46] = Half life in healthy human at 800 mg/day, po administered for 21 days measured at day 21; type: ADME, organism-based; conditions: in vivo; summary of the method: as §3
[47] = system: Homo sapiens; assay: Toxicity in healthy human assessed as incidence of flatulence at 250 mg/day, po administered for 21 days; type: organism-based; conditions: in vivo, 504 h; summary of the method: as §2
[48] = system: Homo sapiens; assay: Toxicity in healthy human assessed as incidence of abnormal eye sensation at 400 mg/day, po administered for 21 days; type: organism-based; conditions: in vivo, 504 h; summary of the method: as §2

With `O=C(NN1C(=O)[C@@H]2[C@@H]3C=C[C@@H]([C@H]4C[C@@H]34)[C@@H]2C1=O)c1ccc(C(F)(F)F)cc1` [TECOVIRIMAT] the AUC at 504 h [1] was 21000 ng·h/mL, the Activity [2] was 0% and the Activity [3] was 12.5%. It also gave an Activity [4] of 0%, an AUC at 504 h [5] of 23400 ng·h/mL and an AUC at 504 h [6] of 22700 ng·h/mL. It also gave an Activity [7] of 0%, an Activity [8] of 0% and an Activity [9] of 0%. For the same compound, the Activity [10] was 37.5%, the Activity [11] was 12.5% and the Activity [12] was 0%. It also gave an Activity [13] of 0%, a Tmax [14] of 2.88 h and an Activity [15] of 12.5%. The half-life [16] was 19.8 h, the Activity [17] was 0% and the Cmax [18] was 1390 ng/mL. For the same compound, the Activity [19] was 0%, the Activity [20] was 12.5% and the Activity [21] was 25%. For the same compound, the AUC at 504 h [22] was 13100 ng·h/mL, the Cmax [23] was 1300 ng/mL and the Activity [24] was 25%. The Cmax [25] was 1210 ng/mL, the Activity [26] was 12.5% and the Activity [27] was 62.5%. It also gave an Activity [28] of 0%, a Tmax [29] of 2.67 h and an AUC at 504 h [30] of 10100 ng·h/mL. For the same compound, the Cmax [31] was 1460 ng/mL, the Activity [32] was 0% and the Activity [33] was 0%. For the same compound, the Activity [34] was 75%, the Activity [35] was 0% and the Cmax [36] was 985 ng/mL. It also gave an AUC at 504 h [37] of 15400 ng·h/mL, a half-life [38] of 18.8 h and an Activity [39] of 0%. For the same compound, the Cmax [40] was 2340 ng/mL, the AUC at 504 h [41] was 11900 ng·h/mL and the AUC at 504 h [42] was 16200 ng·h/mL. The Cmax [43] was 2280 ng/mL, the AUC at 504 h [44] was 9100 ng·h/mL and the Tmax [45] was 2.63 h. The half-life [46] was 20.7 h, the Activity [47] was 0% and the Activity [48] was 0%.
